In ChEMBL document CHEMBL1123836, “Synthesis and antiviral activity of 9-[4-hydroxy-3-(hydroxymethyl)but-1-yl]purines” (J Med Chem, 1987):

Tests used:
[1] = system: Vero; assay: Compound was tested for antiviral activity against Herpes Simplex virus Type-1(HFEM) in vero cells; assay type: functional, cell-based; conditions: Chlorocebus sabaeus
In short: (§1)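 Plaque reduction in Vero cell monolayers infected with about 50 PFU of HSV-1 or HSV-2. A concentration range of compound was included in an agarose overlay and kept present throughout. Plaques were counted 3 days post-infection. IC50 is the concentration giving a plaque count 50% of untreated controls. Stocks were 10 mg/mL in Me2SO, diluted in test medium.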

[2] = system: Vero; assay: Compound was tested for antiviral activity against Herpes Simplex virus Type-2(MS) in vero cells; assay type: functional, cell-based; conditions: Chlorocebus sabaeus; in short: as §1
[3] = system: MRC5; assay: Compound was tested for antiviral activity against Herpes Simplex virus Type-2(21929) in human lung fibroblasts (MRC-5); assay type: functional
In short: (§2)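 Virus yield reduction in MRC-5 cells infected at a multiplicity of about 1 PFU/cell. A concentration range of compound was added in culture medium after virus adsorption and kept present throughout. Supernatants were harvested 24 h post-infection and titrated on Vero cells. IC90 is the concentration reducing infectious yield by 90% versus untreated controls.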

[4] = system: MRC5; assay: Compound was tested for antiviral activity against Herpes Simplexin human lung fibroblasts (MRC-5)in vero cells; assay type: functional
[5] = system: MRC5; assay: Compound was tested for antiviral activity against Herpes Simplex virus Type-2(20605) in human lung fibroblasts (MRC-5); assay type: functional; in short: as §2
[6] = system: MRC5; assay: Compound was tested for antiviral activity against Herpes Simplex virus Type-1(18189) in human lung fibroblasts (MRC-5); assay type: functional; in short: as §2
[7] = system: MRC5; assay: Compound was tested for antiviral activity against Herpes Simplex virus Type-1(20132) in human lung fibroblasts (MRC-5); assay type: functional; in short: as §2
[8] = system: MRC5; assay: Compound was tested for antiviral activity against Herpes Simplex virus Type-1(19407) in human lung fibroblasts (MRC-5); assay type: functional; in short: as §2
[9] = system: MRC5; assay: Compound was tested for antiviral activity against Herpes Simplex virus Type-2(MS) in human lung fibroblasts (MRC-5); assay type: functional; in short: as §2
[10] = system: MRC5; assay: Compound was tested for antiviral activity against Herpes Simplex virus Type-1(HFEM) in human lung fibroblasts (MRC-5); assay type: functional; in short: as §2
[11] = system: MRC5; assay: compound was tested for antiviral activity against Herpes Simplex virus Type-2(20605) in human lung fibroblasts (MRC-5); assay type: functional; in short: as §2
[12] = system: MRC5; assay: compound was tested for antiviral activity against Herpes Simplex virus Type-1(19407) in human lung fibroblasts (MRC-5); assay type: functional; in short: as §2
[13] = system: MRC5; assay: compound was tested for antiviral activity against Herpes Simplex virus Type-2(MS) in human lung fibroblasts (MRC-5); assay type: functional; in short: as §2
[14] = system: MRC5; assay: compound was tested for antiviral activity against Herpes Simplex virus Type-2(21929) in human lung fibroblasts (MRC-5); assay type: functional; in short: as §2
[15] = system: MRC5; assay: compound was tested for antiviral activity against Herpes Simplex virus Type-1(HFEM) in human lung fibroblasts (MRC-5); assay type: functional; in short: as §2
[16] = system: MRC5; assay: compound was tested for antiviral activity against Herpes Simplex virus Type-2(17409) in human lung fibroblasts (MRC-5); assay type: functional; in short: as §2
[17] = system: MRC5; assay: compound was tested for antiviral activity against Herpes Simplex virus Type-1(20132) in human lung fibroblasts (MRC-5); assay type: functional; in short: as §2
[18] = system: MRC5; assay: compound was tested for antiviral activity against Herpes Simplex virus Type-1(18189) in human lung fibroblasts (MRC-5); assay type: functional; in short: as §2

For `CCCCCOC(=O)CC(CO)CCn1cnc2c(O)nc(N)nc21` (configuration not stated), the IC50 [1] was 6000 nM and the IC50 [2] was 15000 nM.

With `COc1nc(N)nc2c1ncn2CCC(CO)CO` the IC50 [1] was > 250000 nM and the IC50 [2] was 236000 nM.

Work on `Nc1nc(O)c2ncn(CCC(CC(=O)O)CC(=O)O)c2n1` yielded an IC50 [1] of 5800 nM and an IC50 [2] of 10000 nM.

Work on `COC(=O)CC(CO)CCn1cnc2c(O)nc(N)nc21` (configuration not stated) yielded an IC50 [1] of 81000 nM and an IC50 [2] of 31000 nM.

In the case of `CCCCCCCCCCCCCCCOC(=O)CC(CO)CCn1cnc2c(O)nc(N)nc21` (configuration not stated), the IC50 [1] is reported as 33000 nM and the IC50 [2] is reported as 128000 nM.

`CCCCCOC(=O)CC(CCn1cnc2c(O)nc(N)nc21)CC(=O)OCCCCC` showed an IC50 [1] of 4200 nM and an IC50 [2] of 3600 nM.

`Nc1nc2c(ncn2COCCO)c(=O)[nH]1` [ACYCLOVIR] was tested, and the IC90 [3] was 900 nM, the IC90 [4] was 700 nM and the IC90 [5] was 300 nM. For the same molecule, the IC90 [6] was 700 nM, the IC50 [1] was 3800 nM and the IC90 [7] was 900 nM. It also gave an IC90 [8] of 1400 nM, an IC50 [2] of 2500 nM and an IC90 [9] of 1200 nM. For the same molecule, the IC90 [10] was 4800 nM.

Work on `Nc1nc(O)c2ncn(CCC(CO)CO)c2n1` [PENCICLOVIR] yielded an IC90 [11] of 800 nM, an IC90 [12] of 600 nM and an IC90 [13] of 1100 nM. The IC90 [14] was 900 nM, the IC90 [15] was 1300 nM and the IC50 [1] was 6400 nM. For the same molecule, the IC90 [16] was 900 nM, the IC50 [2] was 6400 nM and the IC90 [17] was 600 nM. It also gave an IC90 [18] of 500 nM.
